Measurements published in article PMC6467756 (Journal of medicinal chemistry, 2019).
“Also recorded” adds a separate entry of the source. Where two headings read alike, the source gives them in different places.

How the values were obtained:
[1] = target: T1, Recombinant human glyoxalase I (GLO1) (Homo sapiens, UniProt Q04760); experiment: Human Glyoxalase 1 enzyme assay; type: biochemical; conditions: for GLO1 inhibition compared with 8-MSQ, in words: SAR statement
T1 sequence (Q04760 2-184 limits assumed): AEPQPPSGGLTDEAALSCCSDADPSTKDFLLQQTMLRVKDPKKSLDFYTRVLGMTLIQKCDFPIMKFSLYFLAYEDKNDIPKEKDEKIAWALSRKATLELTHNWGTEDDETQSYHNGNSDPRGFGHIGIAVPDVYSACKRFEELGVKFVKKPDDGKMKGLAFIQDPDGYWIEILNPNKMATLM
Procedure, shortened: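 Recombinant human GLO1 (40 ng) was preincubated 15–20 min with test compound in 100 mM sodium phosphate, pH 7.0. Substrate was GSH and methylglyoxal (each from 100 mM stock) mixed in buffer and left 20 min at room temperature to form hemithioacetal, then added. DMSO ≤5% final. A240 read every minute for 8 min. Rates were normalized to the uninhibited control (100%) after no-enzyme background subtraction. IC50s were benchmarked against a reference N-hydroxypyridone inhibitor. Library screens used 200 and 50 µM fragment, with a >50% inhibition hit threshold.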

mice = experiment: Observational assessment of toxicity after i.p. dosing; type: in vivo
FVB/NJ mice [2] = experiment: Forced swim test; type: in vivo; conditions: 12.5 mg/kg i.p., 120 min before test, p=0.041
MG levels in brain = experiment: Brain methylglyoxal; type: in vivo; conditions: for MG per mg brain tissue: mice, 30-240 min post-dose, vehicle 1.1 ± 0.3
Procedure, shortened: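 Separate mouse cohort dosed i.p. at 12.5 or 25 mg/kg. Brains collected at 30, 60, 120 and 240 min post-dose, n=3 per time point. Under isoflurane, mice were perfused transcardially with PBS, then brains were weighed, flash-frozen and stored at −80 °C. Tissue was minced, extracted with acetonitrile, bead-homogenized, centrifuged and filtered (2 µm). MG was quantified by LC-MS/MS against an 11-point 5–5000 ng/mL curve spiked into blank brain, expressed per mg wet tissue.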

FVB/NJ mice [3] = experiment: Open field test; type: in vivo; conditions: 12.5 mg/kg i.p., 90 min after injection, 30 min test
Procedure, shortened: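 Male and female FVB/NJ mice, 108–148 days old, tested in the light phase, were given 12.5 mg/kg i.p. or vehicle ([…]). After 90 min in the home cage, each was placed centrally in a 43×43×33 cm chamber under dim light inside a sound- and light-attenuating box for 30 min of free exploration. An infrared beam grid tracked distance traveled.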

human GLO1 = conditions: cited from earlier work

## N#Cc1ccccc1S(=O)(=O)Nc1cccc2cccnc12 [Compound 20, 2-Cyano-N-(quinolin-8-yl)benzenesulfonamide]
[1]
  GLO1 inhibition compared with 8-MSQ, in words: not tolerated

## CS(=O)(=O)Nc1ccc(-c2ccncc2)c2cccnc12 [Compound 38, N-(5-(Pyridin-4-yl)quinolin-8-yl)methanesulfonamide]
[1]
  GLO1 inhibition compared with 8-MSQ, in words: not well tolerated

## O=S(=O)(Nc1cccc2cccnc12)c1ccccc1 [Compound 8, N-(Quinolin-8-yl)benzenesulfonamide]
[1]; ratio of IC50 values vs 8-MSQ
  improvement in inhibition relative to 8-MSQ: 2 fold

## COc1cc(CCc2cc(NS(=O)(=O)c3ccccn3)c3ncccc3c2)cc(OC)c1 [Compound 60, N-(6-(3,5-Dimethoxyphenethyl)quinolin-8-yl)pyridine-2-sulfonamide]
mice; doses up to 100 mg/kg i.p.
  observational assessment of toxicity: no adverse responses
FVB/NJ mice [2]
  immobility in the FST vs vehicle: reduction in percent immobility; also recorded: significant decrease in the time spent immobile; also recorded: reduced immobility
MG levels in brain; 12.5 mg/kg i.p., between 30 and 240 min post-dose
  increase of MG levels in brain vs vehicle-treated mice: approximately 11 fold
MG levels in brain; 12.5 mg/kg i.p.
  MG per mg brain tissue: 11.8±4.1 ng/mg of brain tissue
MG levels in brain; 25 mg/kg i.p.
  MG per mg brain tissue: 14.1±3.1 ng/mg of brain tissue
MG levels in brain; summary statement in discussion
  increase in brain MG levels compared to vehicle-treated mice: > 10 fold
FVB/NJ mice [3]
  locomotor activity in open field vs vehicle: no effect

## CS(=O)(=O)Nc1ccc(N2CCCCC2)c2cccnc12 [Compound 45, N-(5-(Piperidin-1-yl)quinolin-8-yl)methanesulfonamide]
[1]
  GLO1 inhibition compared with 8-MSQ, in words: not well tolerated

## Cc1ccc2cccc(NS(C)(=O)=O)c2n1 [Compound 7, N-(2-Methylquinolin-8-yl)methanesulfonamide]
[1]; ratio of IC50 values vs 8-MSQ
  loss of affinity compared to 8-MSQ: ~ 2 fold

## O=c1cc(-c2ccccc2)cc(-c2ccccc2)n1O [Chugai-1, 1-hydroxy-4,6-diphenylpyridin-2(1H)-one, reference compound]
Human GLO1; value reported in the original literature report
  IC50: 1190 nM
[1]
  IC50: 1900 ± 200 nM

## CS(=O)(=O)Nc1cccc2cccnc12 [Compound 8-MSQ, N-(Quinolin-8-yl)methanesulfonamide]
[1]; fragment concentration 50 μM
  inhibition in second MBP library screening: essentially complete inhibition

## O=S(=O)(Nc1cccc2cccnc12)c1ccccn1 [Compound 23, N-(Quinolin-8-yl)pyridine-2-sulfonamide]
[1]; ratio of IC50 values vs 8-MSQ
  improvement in inhibition relative to 8-MSQ: ~ 14 fold

## Cc1ccc2cccc(NS(=O)(=O)c3ccccc3)c2n1 [Compound 9, N-(2-Methylquinolin-8-yl)benzenesulfonamide]
[1]
  GLO1 inhibition compared with 8-MSQ, in words: slight increase in inhibition

## COCCCn1ccc2cc(-c3cc(-c4ccccc4)cc(=O)n3O)cnc21 [Chugai-3d]
Human GLO1; reported by Chugai Pharmaceuticals
  IC50: 11 nM

## CS(=O)(=O)Nc1ccc(N2CCOCC2)c2cccnc12 [Compound 46, N-(5-Morpholinoquinolin-8-yl)methanesulfonamide]
[1]
  GLO1 inhibition compared with 8-MSQ, in words: not well tolerated

## O=S(=O)(Nc1ccc(-c2ccc(Cl)cc2)c2cccnc12)c1ccccn1 [Compound 48, N-(5-(4-Chlorophenyl)quinolin-8-yl)pyridine-2-sulfonamide]
mice; i.p. doses of 50 mg/kg and higher
  observed toxicity: visibly toxic

## CS(=O)(=O)Nc1ccc(-c2cncnc2)c2cccnc12 [Compound 39, N-(5-(Pyrimidin-5-yl)quinolin-8-yl)methanesulfonamide]
[1]
  GLO1 inhibition compared with 8-MSQ, in words: not well tolerated

## COc1ccccc1S(=O)(=O)Nc1cccc2cccnc12 [Compound 17, 2-Methoxy-N-(quinolin-8-yl)benzenesulfonamide]
[1]
  GLO1 inhibition compared with 8-MSQ, in words: not tolerated
